From PubChem BioAssay
MT1-MMP txn act: MT1-MMP promoter reporter activation – cell-based, luciferase luminescence, primary screen; HT1080 MT1-MMP promoter luciferase reporter, overnight; active compounds read high; activation factor at 10 µM; actives 0.16% (n = 86,000);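 active = activation factor of at least 2 for MT1-MMP transcription at 10 µM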
M1 antag: antagonists of rat M1 muscarinic receptor; Muscarinic acetylcholine receptor M1 (Rattus norvegicus), P08482; CHO-M1 cells, Fluo-4 calcium, ACh EC80 antagonist mode; active compounds read low; B-score at 10 µM; actives 3.4% (n = 64,000); AID 628, 2007;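 active = calcium fluorescence response, raw or row-and-column corrected B-score, differing from the plate sample mean either way at a set confidence level, mostly lower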
Target sequence (P08482 whole entry, looked up): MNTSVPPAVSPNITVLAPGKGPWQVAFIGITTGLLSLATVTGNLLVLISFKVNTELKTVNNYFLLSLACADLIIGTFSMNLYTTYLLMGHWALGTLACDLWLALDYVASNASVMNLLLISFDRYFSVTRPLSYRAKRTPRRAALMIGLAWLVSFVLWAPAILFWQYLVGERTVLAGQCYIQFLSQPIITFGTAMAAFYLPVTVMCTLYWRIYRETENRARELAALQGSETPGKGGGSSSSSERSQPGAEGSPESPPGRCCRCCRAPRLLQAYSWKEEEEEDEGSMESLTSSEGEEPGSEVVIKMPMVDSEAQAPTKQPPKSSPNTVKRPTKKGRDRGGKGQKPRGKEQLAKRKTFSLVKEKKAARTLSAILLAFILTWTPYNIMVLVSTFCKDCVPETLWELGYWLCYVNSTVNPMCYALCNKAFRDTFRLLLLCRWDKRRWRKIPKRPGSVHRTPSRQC
RORa activator: activators of orphan receptor RORA, primary screen, cell-based, luminescence; Nuclear receptor ROR-alpha (Homo sapiens), P35398; CHO-K1 Gal4-RORA LBD luciferase reporter; percent increase over mock-subtracted basal signal; activation, % at 10 µM; actives 1.5% (n = 65,000);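 active = activation above the mean of all tested compounds plus 3 SD, cut at about 49% in these data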;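 note: 0% = DMSO-treated RORA cells and 100% = added signal equal to DMSO minus mock-transfected cells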
M1 ag: M1 muscarinic receptor agonists, primary screen, CHO-M1 cells, Fluo-4 calcium, agonist mode; Muscarinic acetylcholine receptor M1; Fluo-4 calcium fluorescence; active compounds read high; B-score at 10 µM; actives 3% (n = 64,000);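 active = fluorescence rise, raw or as B-score row- and column-corrected plate score, outside the 99.7% band of its plate's samples, either direction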
SF-1 act: activators of human SF-1, primary screen, cell-based, CHO-K1, Gal4-SF-1 LBD, luciferase luminescence; CHO-K1 Gal4-SF-1 LBD luciferase reporter; % increase over DMSO SF-1-specific signal; activation, % at 10 µM; actives 1.9% (n = 65,000); AID 522, 2006;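 active = activation above the mean activation of all tested compounds plus 3 SD, cut at about 50% in these data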
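material = CHO-K1 cells with Gal4–hSF-1 LBD chimera plus Gal4-driven luciferase | compound = 10 µM single point, 1% DMSO | incubation = 20 h compound exposure at 37 °C after 1 h cell settling | measured by = SteadyLite luciferase luminescence | evaluation = percent activation relative to DMSO median and mock-transfected background | control set = DMSO negative control and −SF1 background wells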
* = called active by the depositor; x = no result shown. Hits are enriched below; roughly 6.3% of the tested compounds scored in any of these assays.

SMILES | MT1-MMP txn act | M1 antag | RORa activator | M1 ag | SF-1 act
COc1cccc(-c2nnc(SCC(=O)Nc3ccc4c(c3)OCCO4)n2Cc2ccco2)c1 | 1.1 | -0.12 | -15 | 5.8* | -11
CCN(Cc1ccccc1)CC(O)COc1ccccc1 (configuration not stated) | 1.3 | x | x | x | x
CC1(C)CC(=O)C(C=NCCCn2ccnc2)=C(O)C1 | 1 | 0.55 | -9 | 0.15 | -11
CCC1(CC)Cc2ccccc2C(Nc2c(C)n(C)n(-c3ccccc3)c2=O)=N1 | 1 | x | x | x | x
Cc1ccc2nsnc2c1S(=O)(=O)N(Cc1cc2cccc(C)c2[nH]c1=O)CC1CCCO1 (configuration not stated) | 1.1 | -3.2* | -6 | 13* | 0
O=C(Nc1ccccn1)C1CCN(S(=O)(=O)c2cccs2)CC1 | 1.1 | -0.46 | 4 | -1.6 | -5
CCOCC(=O)Nc1cc(C(=O)OC)ccc1C(=O)OC | 1.1 | -0.21 | -3 | -1 | -9
COc1ccc(C(=O)NCC(c2cccnc2)N2CCN(c3ccccc3)CC2)cc1OC (configuration not stated) | 1.1 | 1.9 | -14 | 0.31 | 12
O=C(Nc1nccs1)c1ccc(Cl)s1 | 1.5 | 0.31 | 47 | 1.7 | 58*
Cc1ccc2c(COC(=O)C3=COCCO3)cc(=O)oc2c1 | 1.1 | 0.02 | 38 | -1.4 | 67*
CCOc1ccc(/C=C\C(C)=N\O)cc1 | 0.9 | 1.4 | 72* | 0.017 | 6
CCOc1ccc(C2C(C#N)=C(N)SC(N)=C2C#N)cc1OCC | 1.1 | 1.2 | 1 | 0.065 | 13
O=C(Nc1ccccn1)c1ccco1 | 1.5 | x | x | x | x
Cc1cc(N2CCOCC2)n2nc(-c3cccc(F)c3)cc2n1 | 1 | 0.45 | 12 | -0.015 | -16
CCCCOc1ccc(C(=O)NC)cc1 | 1.2 | 0.64 | -10 | -0.77 | -7
N#CC1=C(N)C(C#N)(C#N)C(c2cccnc2)C2CCCC=C12 (configuration not stated) | 1.3 | 1.4 | -10 | 7.9* | -7
COc1ccccc1Nc1ncc(-c2cccs2)s1 | x | -0.49 | 34 | 1 | 95*
O=C(Nc1ccc2[nH]c3c(c2c1)CCCC3)c1ccco1 | 1.5 | -0.16 | 18 | 3* | 27
OC1(c2cccc(C(F)(F)F)c2)CCN(c2ncnc3c2[nH]c2ccccc23)CC1 | 1.3 | -1.8 | -24 | 2.7 | -22
COc1cccc(NC(=O)N2CCN(Cc3nc4ccccc4c(=O)[nH]3)CC2)c1 | 1.1 | 0.059 | -11 | 0.55 | 11
Clc1ccccc1-c1nnc2sc(C3COc4ccccc4O3)nn12 (configuration not stated) | 1.3 | 0.04 | -6 | -0.96 | -8
Cc1ccc2nc3c(cc(C#N)c(=O)n3CC3CCCO3)c(=O)n2c1 (configuration not stated) | 1 | 0.049 | -9 | -1.1 | 2
Cc1n[nH]c(C)c1S(=O)(=O)N1CCN(C(=O)c2ccco2)CC1 | 1.1 | 0.34 | -25 | -0.33 | -4
CNS(=O)(=O)c1cccc(C(=O)OCC(=O)C23CC4CC(CC(C4)C2)C3)c1 | 1 | x | x | x | x
Cc1cnn(C(=S)NCCc2ccccc2)c1 | 1.4 | -1.3 | 27 | -0.18 | 53*
SMILES | MT1-MMP txn act | M1 antag | RORa activator | M1 ag | SF-1 act
CC#CCCCC(=O)Nc1cccc(C(=O)O)c1 | 1.5 | 0.68 | 56* | -0.23 | 9
C=CCN1C(c2ccccc2)=CS/C1=C(\C#N)c1nnc2n1CCCCC2 | 1 | 0.13 | 2 | 0.26 | 10
O=C(NC1CCCCC1)c1ccccc1NC(=O)C1CC1 | 0.9 | x | x | x | x
CC(=O)NC(CCS(C)(=O)=O)C(=O)Nc1ccc(F)cc1Cl (configuration not stated) | 1.1 | 0.54 | -13 | 0.73 | -10
COc1ccc2c(Cl)c(C(=O)NC3CCS(=O)(=O)C3)sc2c1 (configuration not stated) | 1 | -0.19 | 35 | -1.2 | 50*
CCCCOC(=O)Nc1nc2ccc(OC)cc2s1 | 1.4 | 0.23 | 52* | -0.36 | 23
COC(=O)c1ccc(N2C(=O)CC(SCCN)C2=O)cc1 (configuration not stated) | 1.4 | 1.2 | 51* | -0.42 | 42
[N-]=[N+]=CC(=O)c1ccnc(C(=O)C=[N+]=[N-])c1 | 1 | 1.6* | -27 | -0.38 | 3
O=C(Nc1ccc2c(c1)OCO2)c1cncc(Br)c1 | 1.5 | -0.0039 | 14 | 2 | 53*
Cn1c(NC(=O)CCc2ccccc2)cc(=O)n(C)c1=O | 1.5 | 0.65 | 60* | -1.5 | 56*
O=c1nc(-c2ccccc2)n(-c2ccccc2)c2ncccc12 | x | 0.62 | 2 | -0.6 | 6
O=C(CCSc1ccccc1)N1CCN(C(=O)c2ccco2)CC1 | 1.7 | -0.082 | 16 | 2.1e-05 | 10
CCn1c(SCc2nc3ccccc3s2)nnc1-c1cccs1 | 1.7 | -0.098 | 33 | 2.2 | 49
CN(C)c1cccc(C(=O)NC2CCCCCC2)c1 | 1.5 | 0.42 | 26 | 1.1 | 75*
COc1nc(C)ccc1-c1noc(-c2ccccn2)n1 | 0.9 | -0.12 | 61* | 0.66 | 22
O=C(CNC(=O)c1ccccc1C(=O)O)c1ccccc1 | 1.5 | 0.078 | 29 | -0.015 | 56*
N#C/C(C(=O)N1CCCCC1)=C1\Nc2ccccc2S1 | 1.4 | -0.26 | 30 | -1.4 | 50*
CCOc1ccc(CCNC(=O)c2cc3sccc3n2CC)cc1OCC | 1.2 | x | x | x | x
COCc1cc(C)nc(SCC(=O)Nc2ccc3c(c2)OCO3)c1C#N | 1.2 | 0.2 | -6 | -0.62 | -8
CCOC(=O)C1=C(CC)Nc2ccccc2N=C1NC(=O)Nc1ccccc1OC | 1 | 0.84* | -17 | 0.87 | 4
c1ccc(N2CCN(c3ccccc3)C2c2cccs2)cc1 | 1.3 | -0.26 | 58* | 1.5 | 24
Cc1c(C(=O)OCC2CCCO2)[nH]c2c1C(=O)CC(c1ccco1)C2 (configuration not stated) | 0.7 | -0.12 | 56* | 0.45 | 4
CN1CCN(C(=O)CN(c2cc(C(F)(F)F)ccc2Cl)S(C)(=O)=O)CC1 | 1.1 | x | x | x | x
COc1ccc(C2=CC(c3ccc(F)cc3)n3nnnc3N2)cc1 (configuration not stated) | 1.5 | 0.22 | -8 | 0.53 | 6
Cc1c(C(=O)O)oc2ccc(S(=O)(=O)N3CCC(C)CC3)cc12 | 1.2 | 0.39 | -7 | -0.99 | 2
Cn1c(=O)c2c(ncn2Cc2ccccc2)n(C)c1=O | 1 | x | x | x | x
Cc1ccc2c(c1)-c1c(cnn1CC(=O)O)CO2 | 1.3 | -0.54 | 0 | 0.31 | -15
O=C(Nc1ccc2c(c1)oc1ccccc12)c1ccc(Br)o1 | 1.7 | -1.4 | 68* | -1.1 | 38
